Measured values as given in publication PMC2901902 (Nature, 2010).

How the values were obtained:
[1] = test system: H3K14ac sites in the C2C12 cell nucleus; assay: Immunofluorescence co-localization with H3K14ac in C2C12 cell nucleus; assay type: cell-based, mouse; conditions: ectopically expressed EGFP-fusion DPF3b; confocal fluorescence imaging
Method in brief: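 C2C12 myoblasts grown in DMEM with 10% fetal calf serum were transfected with full-length human DPF3b fused to EGFP. H3K14ac was stained with the same anti-H3K14ac antibody used for ChIP and a Texas Red-conjugated secondary. Nuclear overlap of the EGFP and Texas Red signals was imaged on an automated confocal microscope and images were overlaid.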

[2] = test system: H3K14ac at the mouse Pitx2 promoter site; assay: Re-ChIP; assay type: cell-based; conditions: transfected C2C12 cells, qualitative
[3] = test system: Pitx2; assay: Endogenous Pitx2 transcript level in transfected C2C12 cells; assay type: cell-based, mouse; conditions: C2C12 cells 2 days following transfection

B1: DPF3b: full length human DPF3b cloned into pEGFP-C1 vector, transfected in C2C12 cells (protein)
chain: MATVIHNPLKALGDQFYKEAIEHCRSYNSRLCAERSVRLPFLDSQTGVAQNNCYIWMEKRHRGPGLAPGQLYTYPARCWRKKRRLHPPEDPKLRLLEIKPEVELPLKKDGFTSESTTLEALLRGEGVEKKVDAREEESIQEIQRVLENDENVEEGNEEEDLEEDIPKRKNRTRGRARGSAGGRRRHDAASQEDHDKPYVCDICGKRYKNRPGLSYHYAHTHLASEEGDEAQDQETRSPPNHRNENHRPQKGPDGTVIPNNYCDFCLGGSNMNKKSGRPEELVSCADCGRSGHPTCLQFTLNMTEAVKTYKWQCIECKSCILCGTSENDDQLLFCDDCDRGYHMYCLNPPVAEPPEGSWSCHLCWELLKEKASAFGCQA
modifications: left off: EGFP, end not stated, kept
B1 was tested, and the “co-localization with H3K14ac sites in C2C12 cell nucleus” value [1] was “co-localized with H3K14ac sites”, the “DPF3b/H3K14ac interaction at Pitx2 promoter” value [2] was “interacts with H3K14ac at the Pitx2 promoter site” and the “enhancement of endogenous Pitx2 transcript” value [3] was “more than 3 fold”.
